52 compounds from ChEMBL document CHEMBL4428053, “Application of a Parallel Synthetic Strategy in the Discovery of Biaryl Acyl Sulfonamides as Efficient and Selective NaV1.7 Inhibitors” (J Med Chem, 2016) can be followed below.

Series [1] in a line: in vitro. Particulars: human, liver microsomes. In general terms: Liver microsomes are a subcellular fraction often used to study metabolism.
Series [2] concerns the target Sodium channel protein type 5 subunit alpha (Homo sapiens, UniProt Q14524). Put plainly: Inhibition of human Nav1.5 expressed in HEK293 cells incubated for 3 to 5 mins at -50 mV holding potential by electrophysiology assay. It is filed as cell-based.
A short description of series [3]: in vitro. Particulars: rat, liver microsomes.
For series [4], the target named is T1, Sodium channel protein type 9 subunit alpha (Homo sapiens, UniProt Q15858). Put plainly: Inhibition of human Nav1.7 expressed in HEK293 cells incubated for 3 to 5 mins at -125 mV holding potential by electrophysiology assay. It is filed as cell-based.
The target of series [5] is T1, Sodium channel protein type 9 subunit alpha. Put plainly: Inhibition of human Nav1.7 expressed in HEK293 cells at 5 uM incubated for 3 to 5 mins at -125 mV holding potential by electrophysiology assay relative to control. Format: cell-based.
Target sequence in this assay (Q15858 whole entry, looked up): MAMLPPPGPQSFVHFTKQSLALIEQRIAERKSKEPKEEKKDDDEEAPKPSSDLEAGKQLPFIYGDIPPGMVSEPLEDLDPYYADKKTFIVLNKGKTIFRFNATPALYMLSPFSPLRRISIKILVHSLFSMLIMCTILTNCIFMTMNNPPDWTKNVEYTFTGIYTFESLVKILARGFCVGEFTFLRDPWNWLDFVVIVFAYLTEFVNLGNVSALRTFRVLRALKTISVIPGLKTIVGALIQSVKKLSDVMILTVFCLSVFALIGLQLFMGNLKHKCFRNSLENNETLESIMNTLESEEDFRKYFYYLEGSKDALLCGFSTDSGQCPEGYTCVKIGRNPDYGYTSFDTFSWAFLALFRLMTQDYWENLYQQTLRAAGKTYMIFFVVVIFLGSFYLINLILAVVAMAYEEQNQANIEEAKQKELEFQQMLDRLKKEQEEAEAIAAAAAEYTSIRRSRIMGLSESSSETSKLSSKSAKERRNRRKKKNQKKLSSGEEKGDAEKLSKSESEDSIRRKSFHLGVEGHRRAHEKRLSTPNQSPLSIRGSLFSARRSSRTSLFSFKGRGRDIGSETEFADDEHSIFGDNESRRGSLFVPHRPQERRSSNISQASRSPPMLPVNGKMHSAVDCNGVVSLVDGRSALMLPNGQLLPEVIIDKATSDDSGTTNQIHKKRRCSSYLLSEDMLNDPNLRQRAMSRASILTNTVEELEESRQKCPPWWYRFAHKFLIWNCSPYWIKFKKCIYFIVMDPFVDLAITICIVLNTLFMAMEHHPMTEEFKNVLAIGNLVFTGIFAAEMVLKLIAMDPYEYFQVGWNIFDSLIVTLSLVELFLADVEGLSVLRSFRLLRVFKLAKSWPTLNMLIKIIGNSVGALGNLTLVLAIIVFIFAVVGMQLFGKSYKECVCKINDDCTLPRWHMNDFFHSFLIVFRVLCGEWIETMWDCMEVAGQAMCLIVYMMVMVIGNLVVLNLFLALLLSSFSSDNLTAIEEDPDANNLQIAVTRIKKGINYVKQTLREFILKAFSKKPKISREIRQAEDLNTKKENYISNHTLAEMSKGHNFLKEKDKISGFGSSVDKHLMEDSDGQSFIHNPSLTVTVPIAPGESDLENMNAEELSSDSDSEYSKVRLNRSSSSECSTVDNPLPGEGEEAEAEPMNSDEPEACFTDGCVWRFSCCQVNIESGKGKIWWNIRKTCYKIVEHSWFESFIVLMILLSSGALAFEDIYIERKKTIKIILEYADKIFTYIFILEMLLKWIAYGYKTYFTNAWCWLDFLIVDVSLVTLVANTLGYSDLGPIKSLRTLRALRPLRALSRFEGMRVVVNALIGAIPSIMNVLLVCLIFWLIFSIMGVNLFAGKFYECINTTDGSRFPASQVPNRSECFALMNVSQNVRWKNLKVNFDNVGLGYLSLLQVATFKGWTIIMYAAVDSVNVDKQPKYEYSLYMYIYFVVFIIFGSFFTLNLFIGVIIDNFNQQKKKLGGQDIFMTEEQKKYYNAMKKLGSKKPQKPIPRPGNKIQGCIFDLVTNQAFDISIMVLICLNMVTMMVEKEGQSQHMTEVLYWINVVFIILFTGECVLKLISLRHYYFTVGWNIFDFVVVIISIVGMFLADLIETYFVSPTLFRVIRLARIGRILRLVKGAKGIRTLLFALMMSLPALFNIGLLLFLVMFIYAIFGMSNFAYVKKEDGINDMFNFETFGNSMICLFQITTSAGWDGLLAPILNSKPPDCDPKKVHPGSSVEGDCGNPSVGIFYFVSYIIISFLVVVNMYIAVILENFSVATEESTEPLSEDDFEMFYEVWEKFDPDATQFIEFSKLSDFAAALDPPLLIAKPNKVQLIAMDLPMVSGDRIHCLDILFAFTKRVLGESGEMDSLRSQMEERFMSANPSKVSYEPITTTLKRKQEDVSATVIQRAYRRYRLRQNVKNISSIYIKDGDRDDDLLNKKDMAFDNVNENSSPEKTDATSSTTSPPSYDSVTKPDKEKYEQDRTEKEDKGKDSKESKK
For series [6], the target named is Voltage-gated inwardly rectifying potassium channel KCNH2 (Homo sapiens, UniProt Q12809).
Sequence of Voltage-gated inwardly rectifying potassium channel KCNH2 (Q12809 whole entry): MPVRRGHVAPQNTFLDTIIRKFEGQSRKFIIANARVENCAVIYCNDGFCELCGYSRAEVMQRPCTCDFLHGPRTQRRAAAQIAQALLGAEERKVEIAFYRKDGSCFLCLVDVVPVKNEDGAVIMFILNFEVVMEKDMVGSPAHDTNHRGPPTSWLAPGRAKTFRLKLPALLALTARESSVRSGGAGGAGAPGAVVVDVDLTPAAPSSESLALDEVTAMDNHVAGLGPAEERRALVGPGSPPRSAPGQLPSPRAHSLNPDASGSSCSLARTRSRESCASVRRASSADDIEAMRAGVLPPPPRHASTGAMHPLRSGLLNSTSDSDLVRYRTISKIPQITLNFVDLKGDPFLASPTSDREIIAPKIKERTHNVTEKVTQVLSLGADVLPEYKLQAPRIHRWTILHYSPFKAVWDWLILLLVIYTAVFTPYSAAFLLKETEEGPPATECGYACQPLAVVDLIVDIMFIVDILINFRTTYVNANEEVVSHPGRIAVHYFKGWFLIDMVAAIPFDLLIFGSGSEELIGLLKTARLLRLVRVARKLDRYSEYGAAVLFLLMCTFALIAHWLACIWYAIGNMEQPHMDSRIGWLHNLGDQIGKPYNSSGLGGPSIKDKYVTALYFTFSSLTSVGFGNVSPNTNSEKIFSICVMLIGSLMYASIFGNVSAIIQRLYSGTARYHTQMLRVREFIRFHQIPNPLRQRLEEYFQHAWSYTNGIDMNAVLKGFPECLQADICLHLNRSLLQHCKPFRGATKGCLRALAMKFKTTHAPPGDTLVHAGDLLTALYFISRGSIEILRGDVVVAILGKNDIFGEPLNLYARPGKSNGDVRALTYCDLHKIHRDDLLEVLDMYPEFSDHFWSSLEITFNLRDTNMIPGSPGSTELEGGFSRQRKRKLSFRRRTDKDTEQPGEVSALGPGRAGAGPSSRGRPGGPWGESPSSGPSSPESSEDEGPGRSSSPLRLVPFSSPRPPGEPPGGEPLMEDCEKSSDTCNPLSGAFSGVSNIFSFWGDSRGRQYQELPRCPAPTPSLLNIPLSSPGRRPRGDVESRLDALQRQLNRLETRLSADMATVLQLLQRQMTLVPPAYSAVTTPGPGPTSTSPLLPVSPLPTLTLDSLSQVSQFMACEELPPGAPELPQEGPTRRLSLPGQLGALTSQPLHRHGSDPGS
Another series relates to Mus musculus. Put plainly: In vivo inhibition of Nav1.7 in C57BL/6 mouse assessed as reduction in histamine-induced scratching bouts at 30 mg/kg, po administered 4 hrs prior to histamine challenge measured for 15 mins. Format: functional, organism-based. A digest of the protocol: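 Mice were dosed orally with vehicle, diphenhydramine (30 mg/kg, n = 8) or test article at 30 (n = 9), 100 (n = 10) or 300 (n = 10) mg/kg; vehicle n = 12. All groups received histamine intradermally. Total scratch bouts were counted, with unbound plasma concentration reported per dose. Statistics: one-way ANOVA with Dunnett's test versus vehicle.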

pIC50, pKi: −log10 of the molar value. Calls of active or inactive are those of the source. No cut-off for these calls is given here.

Sequence of Sodium channel protein type 5 subunit alpha (Q14524 whole entry): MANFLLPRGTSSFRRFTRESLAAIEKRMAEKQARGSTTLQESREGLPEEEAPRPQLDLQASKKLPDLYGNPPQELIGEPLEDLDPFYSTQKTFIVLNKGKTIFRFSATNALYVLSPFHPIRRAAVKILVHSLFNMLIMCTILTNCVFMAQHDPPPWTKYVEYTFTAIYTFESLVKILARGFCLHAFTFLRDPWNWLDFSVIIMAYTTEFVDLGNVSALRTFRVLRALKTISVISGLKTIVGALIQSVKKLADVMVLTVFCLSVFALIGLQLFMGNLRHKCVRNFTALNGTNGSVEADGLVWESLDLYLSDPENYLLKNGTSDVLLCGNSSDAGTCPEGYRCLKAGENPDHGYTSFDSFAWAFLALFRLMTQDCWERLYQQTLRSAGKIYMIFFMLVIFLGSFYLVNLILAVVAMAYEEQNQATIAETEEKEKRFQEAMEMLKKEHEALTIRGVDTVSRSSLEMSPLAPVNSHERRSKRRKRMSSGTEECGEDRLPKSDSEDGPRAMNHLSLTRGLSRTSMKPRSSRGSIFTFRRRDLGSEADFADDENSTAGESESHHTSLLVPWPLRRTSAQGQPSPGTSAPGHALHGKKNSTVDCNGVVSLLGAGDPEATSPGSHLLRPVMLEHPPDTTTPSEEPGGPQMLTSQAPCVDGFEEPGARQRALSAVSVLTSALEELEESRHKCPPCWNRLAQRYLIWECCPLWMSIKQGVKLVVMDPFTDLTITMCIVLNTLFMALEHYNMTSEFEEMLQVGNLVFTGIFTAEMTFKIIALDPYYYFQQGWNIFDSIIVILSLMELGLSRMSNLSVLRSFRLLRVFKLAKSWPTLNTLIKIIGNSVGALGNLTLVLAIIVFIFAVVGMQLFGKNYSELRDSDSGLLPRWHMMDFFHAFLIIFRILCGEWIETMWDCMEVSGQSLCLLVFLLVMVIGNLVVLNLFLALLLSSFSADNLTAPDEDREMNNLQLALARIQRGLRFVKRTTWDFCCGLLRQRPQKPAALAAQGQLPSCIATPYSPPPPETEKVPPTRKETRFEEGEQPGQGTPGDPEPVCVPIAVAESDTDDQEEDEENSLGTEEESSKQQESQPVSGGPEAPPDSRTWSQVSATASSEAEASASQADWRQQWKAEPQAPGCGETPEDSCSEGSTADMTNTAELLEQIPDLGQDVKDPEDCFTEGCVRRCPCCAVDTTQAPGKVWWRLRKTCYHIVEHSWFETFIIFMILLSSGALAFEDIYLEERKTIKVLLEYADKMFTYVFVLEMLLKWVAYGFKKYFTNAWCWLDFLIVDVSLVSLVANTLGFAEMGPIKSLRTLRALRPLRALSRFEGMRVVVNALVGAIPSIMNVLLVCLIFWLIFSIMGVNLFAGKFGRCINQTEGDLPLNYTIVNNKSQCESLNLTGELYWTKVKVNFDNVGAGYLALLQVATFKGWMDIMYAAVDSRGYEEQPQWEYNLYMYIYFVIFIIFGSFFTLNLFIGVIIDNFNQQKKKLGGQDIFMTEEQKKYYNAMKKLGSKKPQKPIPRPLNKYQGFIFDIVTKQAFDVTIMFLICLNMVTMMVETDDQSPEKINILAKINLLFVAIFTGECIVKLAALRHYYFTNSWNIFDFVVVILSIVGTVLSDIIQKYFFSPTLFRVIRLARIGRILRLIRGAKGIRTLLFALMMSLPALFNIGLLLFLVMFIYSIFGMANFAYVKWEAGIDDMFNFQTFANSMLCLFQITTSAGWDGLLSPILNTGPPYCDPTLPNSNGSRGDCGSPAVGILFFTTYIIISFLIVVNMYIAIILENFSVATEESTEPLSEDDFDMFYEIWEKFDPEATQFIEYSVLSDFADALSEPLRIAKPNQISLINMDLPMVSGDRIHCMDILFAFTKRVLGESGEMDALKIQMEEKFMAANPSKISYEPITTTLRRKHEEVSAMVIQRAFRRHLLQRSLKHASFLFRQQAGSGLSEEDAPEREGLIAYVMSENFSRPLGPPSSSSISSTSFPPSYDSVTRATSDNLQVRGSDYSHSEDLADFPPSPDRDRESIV

In the case of `COc1cc(C(=O)NS(C)(=O)=O)ccc1-c1cnc(N2CCC[C@H]2C(C)C)c(Cl)c1`, the microsomal CLint at 1 µM in “in vitro [1]” was 385 µL/min/mg; in the series “in vitro [3]”, 40 µL/min/mg. Moreover, the pIC50 in series [2] was 5.60.
In series [4], `CC(C)COc1ncc(Oc2nccc3cc(C(=O)NS(C)(=O)=O)ccc23)cc1Cl` gave a pIC50 of 6.70.
With `CS(=O)(=O)NC(=O)Cc1ccc(Cl)c(Cl)c1`, in series [5], the inhibition was less than 5%.
Still for that read-out and setting: the value for `CC(C)(C)OC(=O)N[C@@H](CC(=O)NS(C)(=O)=O)Cc1ccc(Cl)c(Cl)c1` was less than 5%.
For `COc1cc(C(=O)NS(C)(=O)=O)c(F)cc1-c1cnc(OCC2(C)CC2)c(Cl)c1`, the microsomal CLint at 1 µM was 110 µL/min/mg in the series “in vitro [1]” and less than 14 µL/min/mg in “in vitro [3]”. Also, the pIC50 in series [4] is 7.21.
For `CS(=O)(=O)NC(=O)C(=O)c1cc(-c2ccc(Cl)c(Cl)c2)on1`, the inhibition in series [5] is less than 5%.
On the same count and under the same terms, the value for `CS(=O)(=O)NC(=O)C1CCN(C(=O)c2ccc(Cl)c(Cl)c2)C1` (stereo not given) was less than 5%.
Take `CS(=O)(=O)NC(=O)c1cc(F)c(COc2ccc(Cl)c(Cl)c2)cc1F`: in series [6], the pKi is less than 4.52.
The compound `CS(=O)(=O)NC(=O)c1cscc1SCc1ccc(Cl)c(Cl)c1` had an inhibition in series [5] of less than 5%.
`CS(=O)(=O)NC(=O)c1ccc(=O)n(Cc2ccc(Cl)c(Cl)c2)c1` yielded an inhibition in series [5] of less than 5%.
Same read-out and setting: under `CS(=O)(=O)NC(=O)c1cc(-c2ccc(Cl)c(Cl)c2)nc2ccccc12` stands less than 5%.
On to `COc1cc(C(=O)NS(C)(=O)=O)ccc1-c1cnc(Oc2cc(Cl)cnc2OC)c(Cl)c1`, for which the microsomal CLint at 1 µM in the series “in vitro [1]” and in the series “in vitro [3]” was less than 14 µL/min/mg each time. Also, the pIC50 was 4.94 in series [2] and 6.82 in series [4].
Take `CS(=O)(=O)NC(=O)C1CC(=O)N(c2ccc(Cl)c(Cl)c2)C1` (stereo not given): the inhibition in series [5] is less than 5%.
On the same count and under the same terms, the value for `CS(=O)(=O)NC(=O)c1cc(-c2ccc(Cl)c(Cl)c2)on1` was less than 5%; that for `CS(=O)(=O)NC(=O)CNC(=O)c1ccc(Cl)c(Cl)c1` was less than 5%.
For `CC(C)COc1ncc(-c2ccc(C(=O)NS(C)(=O)=O)cc2C(F)(F)F)cc1Cl`, the microsomal CLint at 1 µM in the series “in vitro [1]” is greater than 399 µL/min/mg; in “in vitro [3]”, less than 14 µL/min/mg. Besides, the pIC50 in series [2] is 5.51; in series [4] it was 6.57.
On to `COc1cc(C(=O)NS(C)(=O)=O)ccc1-c1cnc(Oc2cc(F)ccc2F)c(Cl)c1`, for which the microsomal CLint at 1 µM in the series “in vitro [1]” is less than 14 µL/min/mg; in the series “in vitro [3]”, 33 µL/min/mg. Further, in series [2], the pIC50 was 4.63.
`CS(=O)(=O)NC(=O)c1ccc2nc(-c3ccc(Cl)c(Cl)c3)cn2c1` showed an inhibition in series [5] of less than 5%.
Take `CC(C)COc1ncc(-c2ncc(C(=O)NS(C)(=O)=O)cc2F)cc1Cl`: the microsomal CLint at 1 µM in the series “in vitro [1]” and in the series “in vitro [3]” was 18 µL/min/mg each time. The same compound gave a pIC50 in series [4] of 4.97.
For the compound `CS(=O)(=O)NC(=O)c1ccc(-c2ccc(Cl)c(Cl)c2)cc1`, in series [6], the negative-log Ki (pKi) is less than 4.52. For the same compound, the pIC50 in series [2] is less than 4.38; in series [4] it was 4.97.
For the compound `Cc1cc(-c2cnc(OCC(C)C)c(Cl)c2)ccc1C(=O)NS(C)(=O)=O`, the microsomal CLint at 1 µM in “in vitro [1]” is 22 µL/min/mg; in “in vitro [3]”, less than 14 µL/min/mg. Also, the pIC50 in series [4] is less than 4.38.
In turn, `CS(=O)(=O)NC(=O)C1CC(=O)N(Cc2ccc(Cl)c(Cl)c2)C1` (stereo not given) displayed an inhibition in series [5] of less than 5%.
Consider `CS(=O)(=O)NC(=O)CCc1ccc(Cl)c(Cl)c1`, for which, in series [5], the inhibition was less than 5%.
With `COc1cc(C(=O)NS(C)(=O)=O)ccc1-c1cnc(OC2CCC2)c(Cl)c1`, the values for the microsomal CLint at 1 µM in “in vitro [1]” and in “in vitro [3]” were 102 µL/min/mg and 17 µL/min/mg, respectively. In addition, the pIC50 in series [2] is 4.75; in series [4] it was 6.26.
For `CS(=O)(=O)NC(=O)Cc1ccc(NS(=O)(=O)c2ccc(Cl)c(Cl)c2)cc1`, the inhibition in series [5] is less than 5%.
Consider `CC(C)COc1ncc(-c2ccc(C(=O)NS(C)(=O)=O)c(F)c2)cc1Cl`, for which the microsomal CLint at 1 µM in the series “in vitro [1]” is less than 14 µL/min/mg; in the series “in vitro [3]”, 28 µL/min/mg. Moreover, the pIC50 is 4.74 in series [2] and 5.52 in series [4].
In the case of `COc1cc(C(=O)NS(C)(=O)=O)c(F)cc1-c1cnc(OC2CCC2)c(Cl)c1`, in series [4], the pIC50 is 6.96.
As for `CC(C)COc1ncc(-c2ccc(C(=O)NS(C)(=O)=O)cc2OC(F)(F)F)cc1Cl`, the microsomal CLint at 1 µM in “in vitro [1]” is greater than 399 µL/min/mg; in “in vitro [3]” it was less than 14 µL/min/mg. Besides, the pIC50 was 5.43 in series [2] and 6.85 in series [4].
Consider `CC(C)COc1ncc(-c2ccc(C(=O)NS(C)(=O)=O)cc2Cl)cc1Cl`, for which the microsomal CLint at 1 µM in “in vitro [1]” is 30 µL/min/mg; in the series “in vitro [3]”, 16.5 µL/min/mg. In series [4], this compound showed a pIC50 of 6.54.
`CS(=O)(=O)NC(=O)c1cc(F)c(-c2ccc(Cl)c(Cl)c2)cc1F` gave a pKi in series [6] of less than 4.52. The pIC50 in series [2] is less than 4.38; in series [4], 5.60.
The like results for `CS(=O)(=O)NC(=O)c1cc(F)c(Oc2ccc(Cl)c(Cl)c2)cc1F` were, in that order, less than 4.52, less than 4.52 and 6.13.
As for `O=S(=O)(Nc1ncns1)c1ccc2c(-c3ccc(C(F)(F)F)c(Cl)c3)nccc2c1`, the pKi in series [6] is 5.70. Moreover, the pIC50 in series [2] is 4.57; in series [4], 6.23.
As to `CC(C)COc1ncc(-c2ccc(C(=O)NS(C)(=O)=O)cc2C#N)cc1Cl`, the values for the microsomal CLint at 1 µM in the series “in vitro [1]” and in “in vitro [3]” were 20 µL/min/mg and less than 14 µL/min/mg, respectively. Also, the values for the pIC50 in series [2] and in series [4] were 4.62 and 5.79, respectively.
`CN(C)CCOC(c1ccccc1)c1ccccc1`: in the series with Mus musculus, the inhibition entry is “Active”.
For `CS(=O)(=O)NC(=O)CSCC(=O)Nc1ccc(Cl)c(Cl)c1`, the inhibition in series [5] is less than 5%.
`COc1cc(C(=O)NS(C)(=O)=O)ccc1-c1cnc(OCC2(C)CC2)c(Cl)c1`: the microsomal CLint at 1 µM in the series “in vitro [1]” and in the series “in vitro [3]” was less than 14 µL/min/mg each time. The figures for the pIC50 in series [2] and in series [4] were 5.03 and 6.70, respectively.
In the case of `CC(C)COc1ncc(-c2ccc(C(=O)NS(C)(=O)=O)cc2C2=CCOC2)cc1Cl`, the microsomal CLint at 1 µM in “in vitro [1]” is greater than 399 µL/min/mg; in the series “in vitro [3]” it was less than 14 µL/min/mg. In addition, the pIC50 in series [2] was less than 4.38; in series [4], 6.59.
Compound `CC(C)COc1ncc(-c2c(F)cc(C(=O)NS(C)(=O)=O)cc2F)cc1Cl` showed a pIC50 in series [4] of 5.91.
`COc1cc(C(=O)NS(C)(=O)=O)ccc1-c1cnc(OCC(C)C)c(Cl)c1`: the microsomal CLint at 1 µM in the series “in vitro [1]” stood at 44 µL/min/mg; in the series “in vitro [3]”, 32 µL/min/mg. The pIC50 is less than 4.52 in series [2] and 6.46 in series [4].
The corresponding values for `COc1cc(C(=O)NS(C)(=O)=O)ccc1-c1cnc(OCc2ccc(Cl)cc2)c(Cl)c1` are less than 14 µL/min/mg, less than 14 µL/min/mg, 4.68 and 6.96.
The corresponding values for `COc1cc(C(=O)NS(C)(=O)=O)ccc1-c1cnc(Oc2cc(Cl)cc(Cl)c2)c(C(F)(F)F)c1` are less than 14 µL/min/mg, less than 14 µL/min/mg, 5.63 and 7.55.
For `Cc1nn(-c2ccc(Cl)c(Cl)c2)c(C)c1C(=O)NS(C)(=O)=O`, the inhibition in series [5] is less than 5%.
Take `COc1cc(C(=O)NS(C)(=O)=O)ccc1-c1cnc(Oc2cc(Cl)cc(Cl)c2)c(C(F)F)c1`: the microsomal CLint at 1 µM in the series “in vitro [1]” and in “in vitro [3]” was less than 14 µL/min/mg in each case. Moreover, in series [2], the negative-log IC50 (pIC50) was 4.73.
Take `CS(=O)(=O)NC(=O)c1ccc2c(-c3ccc(C(F)(F)F)c(Cl)c3)nccc2c1`: in series [6], the pKi was less than 4.52. In addition, the pIC50 in series [2] was less than 4.52; in series [4], 5.81.
On to `CS(=O)(=O)NC(=O)c1csc(Nc2ccc(Cl)c(Cl)c2)n1`, for which the inhibition in series [5] is less than 5%.
In the case of `COc1cc(C(=O)NS(C)(=O)=O)ccc1-c1cnc(Sc2cccc(C)c2)c(Cl)c1`, the microsomal CLint at 1 µM was 199 µL/min/mg in “in vitro [1]” and less than 14 µL/min/mg in “in vitro [3]”. In series [4], this compound had a pIC50 of 6.80.
The like results for `CC(C)COc1ncc(-c2ccc(C(=O)NS(C)(=O)=O)cc2)cc1Cl` were, in that order, 14 µL/min/mg, less than 14 µL/min/mg and 5.92.
The corresponding values for `CC(C)COc1ncc(-c2ccc(C(=O)NS(C)(=O)=O)cc2C(=O)N(C)C)cc1Cl` are 19 µL/min/mg, less than 14 µL/min/mg and less than 4.38.
In series [5], `CS(=O)(=O)NC(=O)CSCc1ccc(Cl)c(Cl)c1` showed an inhibition of less than 5%.
The compound `CS(=O)(=O)NC(=O)c1cc(-c2ccc(Cl)c(Cl)c2)[nH]n1` gave an inhibition in series [5] of less than 5%.
As to `CC(C)COc1ncc(-c2ccc(C(=O)NS(C)(=O)=O)cc2F)cc1Cl`, the microsomal CLint at 1 µM in “in vitro [1]” came out at 27 µL/min/mg; in the series “in vitro [3]”, 22 µL/min/mg. Moreover, the values for the pIC50 in series [2] and in series [4] were 4.64 and 6.18, respectively.
As to `CC(C)COc1ncc(-c2ccc(C(=O)NS(C)(=O)=O)c(Cl)c2)cc1Cl`, the microsomal CLint at 1 µM is 26 µL/min/mg in “in vitro [1]” and less than 14 µL/min/mg in “in vitro [3]”. Further, in series [4], the pIC50 is less than 4.38.

As usually defined, the microsomal CLint is a measure of how fast metabolising enzymes remove a compound, apart from limits set by blood flow. Read a low microsomal CLint as slow turnover. Usually pIC50 stands for the negative decadic logarithm of the IC50, by convention in mol/L. Lower therefore signals a high IC50. By inhibition is commonly meant the percentage by which the read-out fell short of the control. As usually defined, the pKi is −log10 of the Ki, conventionally taken in molar units.
